Activity calls are given as the source filed them.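 Rule for the calls, unless noted: active = inhibition of the reporter signal at or above 50%; inactive = inhibition below 50%.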
Experiments:
[1] = inhibitors of TNFa-induced NFkB p65 translocation, primary screen, imaging, HUVEC, MLSMR starter and 10KST1 sets (AID 438;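 active = inhibition above 20% together with a positive visual image hit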;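 note: compound added about 3h40 before a 20 min TNFalpha stimulation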;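 for inhibition: signal is the nuclear over cytoplasmic p65 intensity ratio per well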); conditions: HUVEC TNFa-induced p65 nuclear translocation; cell count: measured here: nuclei count (cytotoxicity indicator), at 2.08 µM; inhibition: at 2 µM, stronger effect = higher value, 0% TNFa-plus-vehicle, 100% no-TNFa wells
[2] = reduction of polyQ htt aggregates in cells – imaging, exon1htt(103Q)mCFP cells, high-content imaging, primary screen (AID 483;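 active = visual image review flags a hit and inhibition of aggregation exceeds 20%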;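 note: compound exposure lasted 3 days before fixation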;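 for nuclei count: percent of the per-plate median nuclei count of sample wells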); conditions: exon1htt(103Q)mCFP cell line, aggregate imaging, at 2 µM; inhibition of aggregation: stronger effect = higher value; nuclei count: measured here: cell count, toxicity
[3] = endothelial E-selectin expression blockers – imaging, HUVEC, immunofluorescence, MLSMR starter and 10KST1 sets, primary screen (AID 487;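 active = visually confirmed hit in the image check and inhibition above 20%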;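 for inhibition: signal is fraction of cell area covered by stained E-selectin grains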;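 for nuclei count: 100% = median nuclei count of all wells on the same plate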); conditions: HUVEC TNFalpha-induced E-selectin immunofluorescence imaging, at 2 µM; inhibition: stronger effect = higher value; nuclei count: measured here: cell number, toxicity
[4] = target: Voltage-gated potassium channel subunit beta-2 (Rattus norvegicus) (UniProt P62483); assay: inhibitors of rat Kvbeta2 reductase activity – biochemical, NADPH fluorescence, primary screen (AID 622;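 active = fluorescence slope higher than the sample average by over 3 SD, cut at about -0.22 in these data, passing the limit was not always enough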;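 note: slope of raw intensity against log time taken from 70 to 1610 s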); conditions: recombinant KvBeta, 4-cyanobenzaldehyde reduction, at 10 µM, stronger effect = higher value
Voltage-gated potassium channel subunit beta-2 (Rattus norvegicus), sequence (P62483 whole entry, looked up): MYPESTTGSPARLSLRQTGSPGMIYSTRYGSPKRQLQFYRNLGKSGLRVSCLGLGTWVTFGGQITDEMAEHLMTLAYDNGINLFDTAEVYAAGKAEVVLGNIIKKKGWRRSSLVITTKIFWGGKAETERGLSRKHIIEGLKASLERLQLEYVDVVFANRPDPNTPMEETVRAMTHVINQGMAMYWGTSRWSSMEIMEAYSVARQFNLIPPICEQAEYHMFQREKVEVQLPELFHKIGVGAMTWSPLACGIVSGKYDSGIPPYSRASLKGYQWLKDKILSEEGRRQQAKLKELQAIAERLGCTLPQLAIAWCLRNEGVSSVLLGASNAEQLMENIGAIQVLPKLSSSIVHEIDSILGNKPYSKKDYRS

[5] = target: Voltage-gated potassium channel subunit beta-2 (Rattus norvegicus) (UniProt P62483); assay: enhancers of rat Kvbeta2 NADPH turnover – biochemical, NADPH fluorescence, primary screen (AID 623;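 active = NADPH fluorescence slope more negative than the mean of all samples by about 3 SD, 99.7% confidence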;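 note: fluorescence intensity change per second fitted from 20 to 320 s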); conditions: Recombinant KvBeta, NADPH fluorescence decrease slope, 10 min; at 10 µM; stronger effect = lower value
[6] = target: Muscarinic acetylcholine receptor M4 (Homo sapiens) (UniProt P08173); assay: M4-linked GIRK flux change, two-sided – cell-based, HEK293 M4/GIRK, thallium flux, BTC-AM, M4 allosteric agonist project, primary screen (AID 625;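 active = fluorescence slope after compound addition differing from the mean of all tested samples at 99.7% confidence, mostly higher but some lower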;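 note: thallium influx through GIRK channels coupled to M4 in HEK293 cells with BTC-AM dye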); conditions: at 10 µM, actives lie on both sides
Muscarinic acetylcholine receptor M4 (Homo sapiens), sequence (P08173 whole entry, looked up): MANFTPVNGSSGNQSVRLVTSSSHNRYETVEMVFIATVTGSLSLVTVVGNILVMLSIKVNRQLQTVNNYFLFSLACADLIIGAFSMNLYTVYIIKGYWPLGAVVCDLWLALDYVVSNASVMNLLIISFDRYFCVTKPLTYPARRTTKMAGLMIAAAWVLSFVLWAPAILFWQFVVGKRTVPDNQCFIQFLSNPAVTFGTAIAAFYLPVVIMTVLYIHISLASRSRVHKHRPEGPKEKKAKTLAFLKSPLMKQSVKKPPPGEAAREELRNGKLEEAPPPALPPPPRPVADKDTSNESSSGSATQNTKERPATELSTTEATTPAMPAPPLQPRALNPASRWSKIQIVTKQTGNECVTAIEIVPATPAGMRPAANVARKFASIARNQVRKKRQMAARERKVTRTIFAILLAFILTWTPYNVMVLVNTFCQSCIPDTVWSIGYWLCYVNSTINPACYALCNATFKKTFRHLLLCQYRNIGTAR
Summary of the method: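 Assay system: HEK293 cells with M4 receptor and GIRK channels / Controls: carbachol and DMSO controls / Schedule: 1 h dye loading, 2 min kinetic read / Technique: kinetic fluorescence with BTC-AM dye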

[7] = blockers of RIG-like receptor reporter activation – cell-based, Sendai virus stimulus, luciferase, 10K MLSCN set, TLR/RLR signaling modifier project, primary screen (AID 602276;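 active = inhibition at or above 50% at 10 µM; inactive = inhibition below 50%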;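 note: firefly luciferase from ISG56 promoter only with Renilla not read in this screen; 0% = Sendai virus plus DMSO and 100% = medium plus DMSO without virus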); conditions: HEK293 RL24 IRF3 luciferase reporter, at 10 µM, stronger effect = higher value
[8] = TLR3 IRF3 reporter activation blockers – cell-based, poly I:C stimulus, luciferase, 10K MLSCN set, primary screen (AID 602277); conditions: HEK293-TLR3 RL24 IRF3 luciferase reporter, at 10 µM, stronger effect = higher value

| SMILES | cell count [1] | inhibition [1] | inhibition of aggregation [2] | nuclei count [2] | inhibition [3] | nuclei count [3] | fluorescence slope [4] | NADPH fluorescence slope [5] | fluorescence slope [6] | inhibition [7] | inhibition [8] |
| --- | --- | --- | --- | --- | --- | --- | --- | --- | --- | --- | --- |
| O=C(NCc1ccccn1)Nc1ccc2c(c1)OCO2 | 415 | -12.8% (inactive) | -6.8% (inactive) | 100% | 3.1% (inactive) | 92.3% | -0.459 (inactive) | -1.3e-06 (inactive) | 0.00592 (inactive) | 10.3% (inactive) | 99.1% (active) |
| CC(=O)Nc1ccc(S(=O)(=O)N2CCSC2c2ccccc2)cc1 (stereo not drawn) | 241 | -12.1% (inactive) | -8.7% (inactive) | 106% | -34.7% (inactive) | 76.2% | -0.552 (inactive) | -3.6e-05 (inactive) | 0.00574 (inactive) | 18.3% (inactive) | 22% (inactive) |
| COC(=O)c1ccc(CSc2nc3c(cnn3-c3ccc(C)c(C)c3)c(=O)[nH]2)o1 | 433 | 9.3% (inactive) | 2.1% (inactive) | 98.4% | -55.6% (inactive) | 108% | -0.388 (inactive) | 0.000113 (inactive) | 0.0057 (inactive) | 8.02% (inactive) | 13.9% (inactive) |
| COc1ccc(S(=O)(=O)N(C)c2ccc(C(=O)N3CCOCC3)cc2)cc1 | 321 | -2.9% (inactive) | -6.7% (inactive) | 105% | -106% (inactive) | 129% | -0.515 (inactive) | -0.000149 (inactive) | 0.00412 (inactive) | 14.9% (inactive) | 16.7% (inactive) |
| Cc1cccc(C)c1NC(=O)CC(NCc1ccco1)C(=O)O (stereo not drawn) | 623 | -8.3% (inactive) | -5.4% (inactive) | 71.3% | 26.5% (inactive) | 105% | -0.364 (inactive) | -6.5e-05 (inactive) | 0.00596 (inactive) | 10.4% (inactive) | 23.1% (inactive) |
| C=Cn1c(C(=O)O)cc(CC)c1-c1ccccc1 | 642 | -12.5% (inactive) | -22.8% (inactive) | 107% | -51.5% (inactive) | 112% | -0.55 (inactive) | -4.3e-05 (inactive) | 0.00458 (inactive) | 10.9% (inactive) | 9.07% (inactive) |
| O=C(O)C1CC(=O)N(c2ccc(OCc3ccccc3Cl)cc2)C1 (stereo not drawn) | 339 | -2.2% (inactive) | 12.7% (inactive) | 97.1% | -95.2% (inactive) | 94.8% | -0.644 (inactive) | 4e-05 (inactive) | 0.0043 (inactive) | 18.4% (inactive) | 23.2% (inactive) |
| CCOc1ccccc1NC(=O)C1CCCN1C(=O)OCc1ccccc1 (stereo not drawn) | 438 | 6% (inactive) | -8.5% (inactive) | 103% | -406% (inactive) | 152% | -0.544 (inactive) | -4.2e-05 (inactive) | 0.0063 (inactive) | 4.99% (inactive) | 7.18% (inactive) |
| CCC(=O)N1CCNC(=O)C1CC(=O)Nc1ccc(C)c(Cl)c1 (stereo not drawn) | 258 | 3.7% (inactive) | -13.9% (inactive) | 102% | -40.7% (inactive) | 88.8% | -0.56 (inactive) | 1.7e-05 (inactive) | 0.00516 (inactive) | -5.01% (inactive) | -2.47% (inactive) |
| CCS(=O)(=O)N1CCC(C(=O)N2CCOCC2)CC1 | 647 | -7.3% (inactive) | -7% (inactive) | 95.7% | 27.5% (inactive) | 94.4% | -0.574 (inactive) | -2.5e-05 (inactive) | 0.00531 (inactive) | 12.1% (inactive) | 15.7% (inactive) |
| CCCCCn1c(CN(C)Cc2ccccc2)nc2c1c(=O)n(C)c(=O)n2C | 529 | -12.2% (inactive) | -2% (inactive) | 86.5% | -110% (inactive) | 110% | -0.46 (inactive) | -9.4e-05 (inactive) | 0.00453 (inactive) | 18.2% (inactive) | -3.26% (inactive) |
| Nc1nc(CSCc2ccccc2)nc(N2CCOCC2)n1 | 685 | 0.8% (inactive) | -6.3% (inactive) | 95.4% | 17.1% (inactive) | 104% | -0.262 (inactive) | -1.3e-05 (inactive) | 0.0049 (inactive) | -22.6% (inactive) | -81.5% (inactive) |
| CSc1cccc(NC(=O)C2CCCN2S(=O)(=O)c2ccc3c(c2)CCC(=O)N3)c1 (stereo not drawn) | 571 | -6.9% (inactive) | -43.4% (inactive) | 99.9% | -72.3% (inactive) | 108% | -0.456 (inactive) | 4.1e-06 (inactive) | 0.00486 (inactive) | 4.83% (inactive) | 8.19% (inactive) |
| O=S(=O)(NCC1CCCO1)c1cccc(C(F)(F)F)c1 (stereo not drawn) | 611 | -4.8% (inactive) | -6.4% (inactive) | 100% | -51.8% (inactive) | 159% | -0.568 (inactive) | 4.6e-05 (inactive) | 0.00471 (inactive) | 1.55% (inactive) | 12.2% (inactive) |
| Cc1ccc(Cn2ccc(NC(=O)c3noc4c3CCCC4)n2)cc1 | 246 | -0.8% (inactive) | -6.8% (inactive) | 97.7% | 44.7% (inactive) | 117% | -0.539 (inactive) | -3.2e-05 (inactive) | 0.00747 (inactive) | 10% (inactive) | -98.2% (inactive) |
| Cc1cc(Nc2ccccc2)n(CCC#N)n1 | 350 | 1.6% (inactive) | -7.9% (inactive) | 96.4% | -89.1% (inactive) | 129% | -0.415 (inactive) | -8.1e-05 (inactive) | 0.00613 (inactive) | 15.7% (inactive) | 14.3% (inactive) |
| CCC(C)NC(=O)c1cc(-c2ccc(OC)cc2)on1 (stereo not drawn) | 689 | -15.5% (inactive) | 1.3% (inactive) | 101% | 13.2% (inactive) | 108% | -0.286 (inactive) | -1.4e-05 (inactive) | 0.00668 (inactive) | -45.5% (inactive) | -170% (inactive) |
| CCSC1(SCC)N=C(N)C2(C#N)C(c3ccccc3)NC(C)=C(C)C12C#N (stereo not drawn) | 422 | 2% (inactive) | 13.7% (inactive) | 108% | -15.4% (inactive) | 120% | -0.401 (inactive) | -1.2e-05 (inactive) | 0.00608 (inactive) | 7.48% (inactive) | 17.3% (inactive) |
| COc1ccc(CC(=O)NCc2cccs2)cc1 | 568 | -20.6% (inactive) | -32.4% (inactive) | 103% | -83.1% (inactive) | 140% | -0.399 (inactive) | 0.000126 (inactive) | 0.0067 (inactive) | 31% (inactive) | 16.3% (inactive) |
| COc1ccc2c(C(F)(F)F)cc(=O)oc2c1C | 701 | -1.8% (inactive) | 0.8% (inactive) | 99.9% | -97% (inactive) | 111% | -0.428 (inactive) | 1.9e-05 (inactive) | 0.00456 (inactive) | 17% (inactive) | 11.3% (inactive) |
| c1cncc(-c2nnc(SCCSc3nnc(-c4cccnc4)o3)o2)c1 | 301 | -10% (inactive) | 20.4% (inactive) | 75.6% | 11.1% (inactive) | 122% | -0.345 (inactive) | -7.7e-06 (inactive) | 0.00585 (inactive) | 14.3% (inactive) | 20.3% (inactive) |
| Cc1onc(-c2ccccc2Cl)c1C(=O)Nc1cccc(-c2cn3cccnc3n2)c1 | 369 | -10.3% (inactive) | 7.8% (inactive) | 100% | -4% (inactive) | 109% | -0.0447 (inactive) | -9.5e-06 (inactive) | 0.00573 (inactive) | 7.13% (inactive) | 1.48% (inactive) |
| CCN(CCO)C1CC(=O)N(c2ccccc2C)C1=O (stereo not drawn) | 486 | 7.7% (inactive) | 12.4% (inactive) | 104% | -126% (inactive) | 145% | -0.321 (inactive) | -3.6e-05 (inactive) | 0.00663 (inactive) | 4.48% (inactive) | 13% (inactive) |
| Cc1cc(C)n(Cc2nc3ccccc3n2C)n1 | 451 | 7% (inactive) | 4% (inactive) | 100% | -24.9% (inactive) | 119% | -0.577 (inactive) | -3.2e-05 (inactive) | 0.0071 (inactive) | 4.33% (inactive) | 36.3% (inactive) |
| Cc1cc(NC(=O)C23CCC(C)(c4nc5cc(Cl)c(Cl)cc5nc42)C3(C)C)no1 (stereo not drawn) | 409 | 4.3% (inactive) | 7.4% (inactive) | 104% | -116% (inactive) | 92.1% | -0.577 (inactive) | -4.4e-05 (inactive) | 0.00686 (inactive) | 12.2% (inactive) | 15.9% (inactive) |
| O=C1CCC(=O)N1OCCCOc1ccc(Br)cc1Cl | 490 | 1% (inactive) | 9% (inactive) | 74.1% | -76% (inactive) | 106% | -0.456 (inactive) | 2e-05 (inactive) | 0.00805 (inactive) | 16.1% (inactive) | 18% (inactive) |
| COC(=O)c1ccc(CNC(=O)COc2ccccc2Br)o1 | 712 | -13.6% (inactive) | -7.2% (inactive) | 110% | 0.2% (inactive) | 81.7% | -0.556 (inactive) | -8.6e-06 (inactive) | 0.00463 (inactive) | 5.53% (inactive) | 1.32% (inactive) |
| CCN(CC)S(=O)(=O)c1ccc(N2CCCC2)c(C(=O)OCC(=O)/C(C#N)=C(\C)N)c1 | 560 | -16% (inactive) | 6.5% (inactive) | 98.3% | 8.4% (inactive) | 101% | -0.428 (inactive) | 6.6e-05 (inactive) | 0.00583 (inactive) | 15.9% (inactive) | 24.1% (inactive) |

From PubChem BioAssay
